Results reported in article PMC4593509 (Medicinal chemistry research : an international journal for …, 2015).
Converted amounts (≈) assume the structure as drawn. Read-outs that look alike come from different tables or passages of the source.

What was measured:
[1] = test system: HCC827; experiment: MTT assay, cell viability after 72 h; format: cell-based, human; details: read-out: IC50 (at day 3)
Summary of the method: (§1)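 Cells were kept in RPMI-1640 with 10% FBS at 37 °C and 5% CO₂, grown to confluency, seeded at 5,000–7,000 per well, and incubated 24 h. Medium was replaced with medium holding test compound, diluted from a 1% DMSO/water suspension, in six replicates each in triplicate. After 72 h, MTT in PBS was added for 4 h. Medium was then removed, formazan dissolved in DMSO, and OD read at 540 nm.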

[2] = test system: NCI-H460; experiment: MTT assay, cell viability after 72 h; format: cell-based, human; details: read-out: IC50 (at day 3)
Summary of the method: as §1

[3] = test system: NSCLC cell lines NCI-H460, NCI-H1975, and HCC827; experiment: MTT assay, values stated for the whole panel of NSCLC cell lines; format: cell-based, human; details: for IC50: Homo sapiens, 72 h, read-out: IC50 values against the panel of cancer cell lines
Summary of the method: as §1

[4] = test system: NCI-H1975; experiment: MTT assay, cell viability after 72 h; format: cell-based, human; details: read-out: IC50 (at day 3)
Summary of the method: as §1

[5] = Water solubility from a filtered saturated solution, by weight; format: physicochemical; details: for solubility: thermodynamic from solid
[6] = test system: NCI-H460 cell line; experiment: Annexin V; format: cell-based, human; details: H460 cells, treatment 6 h; IC23 and cisplatin at 40 μM
Summary of the method: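 NCI-H460 cells were seeded at 1×10^5 per well and left to adhere overnight. Test compound or cisplatin (40 µM) was diluted into medium from a 1% DMSO/water solution, and untreated controls got fresh medium, with 2 wells per treatment. After exposure, cells were washed twice in cold PBS and stained with FITC-Annexin V and PI in 1× binding buffer for 15 min at room temperature in the dark. Imaging used fluorescence microscopy at 10× and 20×.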

[7] = test system: PARP and caspase-3 in NCI-H460 cells; experiment: Western blotting of apoptotic proteins caspase-3 and PARP; format: cell-based, human; details: H460 cells, 5 μM, 36 h
Summary of the method: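 Confluent NCI-H460 cells, seeded at 1×10^5 per well in RPMI-1640 with 10% FBS and 1% pen-strep, were serum-starved 24 h, then treated. Cells were lysed in ice-cold Tris pH 7.5/Triton X-100 buffer with protease/phosphatase inhibitors. Equal lysate amounts were run on 4–12% SDS-PAGE and moved to PVDF, then probed with PARP, caspase-3 and GAPDH antibodies (1:1,000, 4 °C overnight) and HRP anti-rabbit (1:5,000). Detection was by ECL, with GAPDH reprobe for normalization and cisplatin lysates as control.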

SMILES	IC50 ([1]; Homo sapiens, HCC827, 72 h) [µM]	IC50 ([2]; Homo sapiens, NCI-H460, 72 h) [µM]	IC50 [3] [µM]	IC50 ([4]; Homo sapiens, NCI-H1975, 72 h) [µM]	solubility ([5]; water) [µg/mL]	further results
CC(C)n1c[n+](Cc2ccc3ccccc3c2)c(Cl)c1Cl.[Br-] [Compound 3, 4,5-dichloro-1-isopropyl-3-(naphthalen-2-ylmethyl)imidazolium bromide]	> 30	> 30	≥ 19	20	10800	–
CCCCCn1c[n+](Cc2ccc3ccccc3c2)c(Cl)c1Cl.[Br-] [Compound 5, 4,5-dichloro-3-(naphthalen-2-ylmethyl)-1-pentylimidazolium bromide]	12	10	10 to 12	12	3100	–
Clc1c(Cl)[n+](CCc2ccc3ccccc3c2)cn1CCc1ccc2ccccc2c1 [Compound 21, 4,5-Dichloro-1,3-bis(2-(naphthalen-2-yl)ethyl)-imidazolium bromide]	8	8	–	8	–	–
CCCCn1c[n+](Cc2ccc3ccccc3c2)c(Cl)c1Cl.[Br-] [Compound 4, 1-butyl-4,5-dichloro-3-(naphthalen-2-ylmethyl)-imidazolium bromide]	12	13	–	10	5700	–
CCCCCCCn1c[n+](Cc2ccc3ccccc3c2)c(Cl)c1Cl [Compound 7, 4,5-dichloro-1-heptyl-3-(naphthalen-2-ylmethyl)-imidazolium bromide]	6	6	≤ 10	4	–	–
Clc1ncn(CCc2ccc3ccccc3c2)c1Cl [Compound 20, 4,5-dichloro-1-(2-(naphthalen-2-yl)ethyl)-imidazole]	> 30	> 30	–	> 30	–	–
CCCCCCCCCn1c[n+](Cc2ccc3ccccc3c2)c(Cl)c1Cl.[Br-] [Compound 8, 4,5-dichloro-3-(naphthalen-2-ylmethyl)-1-nonylimidazolium bromide]	3	10	≤ 10	3	300	–
CCn1c[n+](Cc2ccc3ccccc3c2)c(Cl)c1Cl.[Br-] [Compound 1, 4,5-dichloro-1-ethyl-3-(naphthalen-2-ylmethyl)-imidazolium bromide]	> 30	26	≥ 19	> 30	13500	–
Clc1c(Cl)[n+](Cc2ccc3ccccc3n2)cn1Cc1ccc2ccccc2c1.[Br-] [Compound 23, 4,5-dichloro-1-(naphthalen-2-ylmethyl)-3-(quinolin-2-ylmethyl)imidazolium bromide]	9	10	–	5	900	increase in aqueous solubility from IC23 ([5]; relative to IC23): ≥ 10 fold
CCCCCCn1c[n+](Cc2ccc3ccccc3c2)c(Cl)c1Cl.[Br-] [Compound 6, 4,5-dichloro-1-hexyl-3-(naphthalen-2-ylmethyl)-imidazolium bromide]	8	5	≤ 10	5	1400	–
Clc1c(Cl)[n+](Cc2ccccc2)cn1Cc1ccccc1 [Compound 10, 1,3-dibenzyl-4,5-dichloroimidazolium bromide]	> 30	> 30	–	> 30	–	–
Clc1c(Cl)[n+](Cc2ccc3ccccc3c2)cn1CCc1ccc2ccccc2c1 [Compound 22, 4,5-dichloro-1-(2-(naphthalen-2-yl)ethyl)-3-(naphthalen-2-ylmethyl)-imidazolium bromide]	9	4	–	7	–	–
Clc1c(Cl)[n+](CCc2cccc3ccccc23)cn1CCc1cccc2ccccc12.[Br-] [Compound 17, 4,5-dichloro-1,3-bis(2-(naphthalen-1-yl)ethyl)-imidazolium bromide]	11	8	–	8	400	–
Clc1c(Cl)[n+](Cc2ccc3ccccc3c2)cn1Cc1ccccc1 [Compound 11, 1-benzyl-4,5-dichloro-3-(naphthalen-2-ylmethyl)-imidazolium bromide]	15	15	12 to 15	12	–	–
CCCCCCCCCCCCn1c[n+](Cc2ccc3ccccc3c2)c(Cl)c1Cl [Compound 9, 4,5-dichloro-1-dodecyl-3-(naphthalen-2-ylmethyl)-imidazolium bromide]	–	5	≤ 10	4	–	–
Clc1c(Cl)[n+](Cc2ccccc2)cn1CCc1cccc2ccccc12 [Compound 19, 3-benzyl-4,5-dichloro-1-(2-(naphthalen-1-yl)ethyl)-imidazolium bromide]	> 30	12	–	14	–	–
Clc1ncn(CCc2cccc3ccccc23)c1Cl [Compound 16, 4,5-dichloro-1-(2-(naphthalen-1-yl)ethyl)-imidazole]	–	–	–	–	–	IC50 ([1]; HCC827, 72 h exposure, MTT): > 30 µM; IC50 ([2]; NCI-H460, 72 h exposure, MTT): > 30 µM; IC50 ([4]; NCI-H1975, 72 h exposure, MTT): > 30 µM
CCCn1c[n+](Cc2ccc3ccccc3c2)c(Cl)c1Cl.[Br-] [Compound 2, 4,5-dichloro-3-(naphthalen-2-ylmethyl)-1-propylimidazolium bromide]	> 30	19	≥ 19	22	5200	–
[Br-].c1ccc2cc(Cn3cc[n+](Cc4ccc5ccccc5c4)c3)ccc2c1 [Compound 12, 1,3-bis(naphthalen-2-ylmethyl)imidazolium bromide]	9	4	–	6	–	stage of apoptosis (Annexin V / PI) [6]: early stages of apoptosis
Cn1c(=O)c2c(ncn2Cc2ccc3ccccc3c2)n(C)c1=O [Compound 14, 1,3-dimethyl-7-(naphthalen-2-ylmethyl)xanthine]	28	8	–	12	800 (≈ 2500 µM)	–
Clc1c(Cl)[n+](Cc2ccc3ccccc3c2)cn1CCc1cccc2ccccc12.[Br-] [Compound 18, 4,5-dichloro-1-(2-(naphthalen-1-yl)ethyl)-3-(naphthalen-2-ylmethyl)-imidazolium bromide]	7	5	–	6	100	water solubility compared to IC23 ([5]; result in words): did not show a significant increase
N.N.[Cl][Pt][Cl] [cisplatin, reference compound]	–	–	–	–	–	IC50 ([1]; HCC827, 72 h exposure, MTT): 4 µM; stage of apoptosis (Annexin V / PI) [6]: early-stage apoptosis; IC50 ([2]; NCI-H460, 72 h exposure, MTT): 3 µM; PARP-1 cleavage and amount of procaspase-3 [7]: both PARP-1 cleavage and a reduced amount of procaspase-3; IC50 ([4]; NCI-H1975, 72 h exposure, MTT): 10 µM
Cn1c(=O)c2c(n(C)c[n+]2Cc2ccc3ccccc3c2)n(C)c1=O.[I-] [Compound 15, 1,3,9-trimethyl-7-(naphthalen-2-ylmethyl)xanthinium iodide]	–	–	–	–	–	IC50 ([1]; HCC827, 72 h exposure, MTT): > 30 µM; IC50 ([2]; NCI-H460, 72 h exposure, MTT): > 30 µM; anti-tumor activity against the three cell lines ([3]; NCI-H460, NCI-H1975, HCC827, result in words): no observable anti-tumor activity; IC50 ([4]; NCI-H1975, 72 h exposure, MTT): > 30 µM; H2O solubility ([5]; water, saturated solution stirred for several hours, filtered): 2600 µg/mL
c1ccc2cc(Cn3c[n+](Cc4ccc5ccccc5c4)c4ccccc43)ccc2c1 [Compound 13, 1,3-bis(naphthalen-2-ylmethyl)benzimidazolium bromide]	5	3	–	4	–	–
